From PubChem BioAssay
NALP1 inh: inhibitors of NALP1 inflammasome in yeast; inhibition, % at 10 µM; 280,000 compounds, 0.61% hits; AID 2071; S. cerevisiae NALP1/ASC/caspase-1 growth, X-gal OD620, 72 h; in the data active = inhibition mostly above about 24%, no sharp cut-off; inactive = mostly below about 32%
ALR inh: inhibitors of human sulfhydryl oxidase ALR. P55789. purified ALR, DTT oxidation, H2O2 HRP-luminol luminescence. inhibition, % (concentration not given with the values). 290,000 compounds, 3.8% hits;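 active = mean replicate inhibition above about 79%, with every replicate also reaching it, limit read from the data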
Target sequence (P55789 whole entry, looked up): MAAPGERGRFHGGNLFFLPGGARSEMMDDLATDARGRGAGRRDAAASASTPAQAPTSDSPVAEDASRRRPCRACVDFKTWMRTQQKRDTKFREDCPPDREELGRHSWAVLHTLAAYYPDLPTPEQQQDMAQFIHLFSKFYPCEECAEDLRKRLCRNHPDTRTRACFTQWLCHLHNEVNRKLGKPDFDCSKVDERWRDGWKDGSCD
PolyA inh: blocks polyadenylation in yeast reporter cells | 300,000 compounds, 0.02% hits | AID 1875 | activity score, % at 12 µM | S. cerevisiae SKY197-pL101 polyadenylation reporter, beta-gal luminescence; efflux-impaired pdr1/pdr3 knockout yeast; score 100 = 6 SD above DMSO;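 active = lowest replicate activity score at least 50, where 100 means six control SD above control mean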;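 also: yeast exposed to compound for 9 h at 30 °C; higher score means more reporter readthrough which indicates perturbed polyadenylation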
Arrestin-AP2 inh: human beta-arrestin and AP2 interaction inhibition | FITC-arrestin peptide / GST-AP2 beads, flow cytometry; AP2 beta2 appendage carries R879A mutation | inhibition, % at 10 µM | 340,000 compounds, 0.31% hits;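 active = inhibition above a set limit, near 3 SD of compounds lacking own fluorescence, cut at about 54% in these data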;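 also: plate controls were DMSO wells for no effect and 5 µM unlabelled arrestin peptide for full effect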
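System: GST-AP2 R879A glutathione beads; medium: PBS, Tween 20 0.05%, BSA 0.1%; reagent: fluorescein-tagged arrestin peptide at 50 nM final; schedule: pre-incubation 12 min, peptide binding 1 h, room temperature; detection: flow cytometry, FL1 (488/535 nm); read-out: inhibition as reduced fluorescein signal on beads, percent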
NLRP3 yeast inh: NALP3 inhibition in yeast. Yeast reconstituted NLRP3/ASC/caspase-1, beta-gal luminescence, 24 h. inhibition, % at 10 µM. AID 2825. 330,000 compounds, 0.39% hits;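 active = inhibition of 50% or more; inactive = inhibition below 50%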;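 also: plate controls were induced DMSO wells for no effect and uninduced yeast grown without galactose for full effect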
DSG3 Ab inh: blocks pemphigus antibody binding to human desmoglein-3; P32926; DSG3-coupled beads, scFv-anti-DSG3-GFP binding, flow cytometry; stronger effect = lower value; binding (percent of control), % at 10 µM; 310,000 compounds, 0.48% hits; AID 588358;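 active = binding more than 3 SD below its plate's average and above zero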
* = called active by the depositor; nt = no result given. The list is not random: actives were taken first. Their share in the collection is about 4.6%.

SMILES	NALP1 inh	ALR inh	PolyA inh	Arrestin-AP2 inh	NLRP3 yeast inh	DSG3 Ab inh
COCCn1c(SCC(=O)Nc2ccc3c(c2)OCCO3)nc2c(c1=O)SC(C)C2 (stereo not given)	10	99*	nt	-3	3	93
Cc1ccc(OCCC(=O)OCC(=O)NC2CCS(=O)(=O)C2)cc1 (stereo not given)	nt	1	-14	-11	4	97
Cn1cc(Cl)c(-c2n[nH]c(=S)n2-c2ccc(F)cc2)n1	32	88*	13	-10	27	97
CCN(CC)CCNC(=S)Nc1ccc2nc(N3CCCC3)cc(C)c2c1	2	99*	-1	-9	4	75
Cc1ccccc1CS(=O)(=O)c1ccc(C(=O)N2CCC(C)CC2)cc1[N+](=O)[O-]	0	97*	0	10	10	128
COc1ccc(OC)c(NCc2nnc(-c3ccccc3)o2)c1	20	99*	-20	4	27	125
COc1ccccc1NC(=S)NN=C(C)c1ccccn1	nt	nt	nt	2	nt	-0.8*
COc1cccc(N2CCN(C(=O)c3ccc(CS(=O)Cc4ccccc4Cl)o3)CC2)c1 (stereo not given)	11	52	0	-2	21	nt
Cc1ccc(NC(=O)N2CCCCC2)cc1NC(=O)N1CCCCC1	5	2	6	32	9	90
COCc1nnc(NC(=O)c2ccc(S(=O)(=O)N3CCCc4ccccc43)cc2)o1	-17	86*	-4	-1	4	91
Cc1nc2cc(-c3ccc(Cl)cc3)nn2c(NCCN(C)C)c1C	9	65	-12	-2	28	101
CC(C)Sc1nc(-c2ccccc2)cc(=O)[nH]1	12	-9	-14	9	-3	108
CCOC(=O)C1=C(COC(=O)CNC(=O)c2ccccc2F)NC(=O)NC1C (stereo not given)	nt	-1	20	27	2	98
Cn1nnnc1SCC(=O)Nc1cc(S(=O)(=O)N2CCCCC2)ccc1Cl	nt	-6	nt	16	14	91
Cc1ccc(N/N=C(\C#N)C(=N)N2CCCCCC2)cc1	-1	2	-16	11	18	92
CC(=NNC(=O)c1cc(C)nc2ccccc12)c1ccc(N2CCOCC2)cc1	nt	nt	nt	-2	-4	92
CCCc1cc(=O)[nH]c(SCC(=O)c2cc(C)n(C3CC3)c2C)n1	20	2	3	-6	13	104
COc1cc(OC)cc(C(=O)N2CCN=C2SCc2cccnc2)c1	7	100*	0	13	6	106
CCOc1ccc(C(=O)OCC(=O)NC2CCCCCCC2)cc1	nt	nt	nt	-3	19	110
Cc1ccc(NCc2ccccc2O)cc1C	5	91*	-1	-11	-3	102
COc1cccc(/C=N/N(C)C2=NS(=O)(=O)c3ccccc32)c1O	9	5	-14	20	11	80*
O=c1[nH]c(/C=C/c2cccc([N+](=O)[O-])c2)c([N+](=O)[O-])c(=O)[nH]1	7	10	11	13	8	95
CC(C)(C)c1ccc(-c2cn(-c3ccc(Br)cc3)c3[n+]2CCCS3)cc1	-4	nt	8	-2	nt	108
Fc1cccc(CN2CCN(Cc3nc(-c4cnccn4)no3)CC2)c1	4	-1	-1	9	-2	-16*
CCOC(=O)C1CCCN(c2c(NCCc3cccc(C)c3)c(=O)c2=O)C1 (stereo not given)	6	-5	-8	10	-1	101
SMILES	NALP1 inh	ALR inh	PolyA inh	Arrestin-AP2 inh	NLRP3 yeast inh	DSG3 Ab inh
O=C(CCc1ccccc1)NNC(=O)c1ccccc1Cl	11	-5	-13	-9	30	106
CC(=O)Nc1sc2c(c1-c1nc3ccccc3s1)CCN(C(C)C)C2	48*	nt	nt	11	-12	130
c1ccc(-c2nnc(OCCN3CCOCC3)c3ccccc23)cc1	42*	-5	-7	1	2	nt
CCOc1ccccc1NC(=O)CSc1nc(=O)n(CCN2CCOCC2)c2c1CCCC2	nt	1	6	-17	11	99
CC(C)c1ccc(NC2CCCN(C(=O)c3cnsn3)C2)cc1 (stereo not given)	8	96*	3	-10	21	110
CCN(Cc1nc2ccccc2c(=O)[nH]1)C(=O)c1cc2c(s1)CCCCC2	nt	-1	nt	-2	22	105
CC(CN1CCCCC1)NC(=O)c1cccs1 (stereo not given)	0	-5	-10	-1	6	101
O=C(O)c1ccc(-n2c(/C=C/c3cccc([N+](=O)[O-])c3)nc3ccccc3c2=O)cc1	7	90*	-3	26	5	91
Cc1ccsc1CN(C)C(=O)c1cc(S(=O)(=O)N2CCOCC2)ccc1N1CCCC1	nt	-2	nt	-8	12	101
Cc1cc(Oc2ccc(N)cn2)cc(C)c1Cl	-2	8	-27	-12	19	107
Cc1cccc(-n2c(O)c(C=Nc3ccccc3O)c3ccccc3c2=O)n1	19	98*	-7	11	12	100
CCOc1cccc(CN2CCCC(C(=O)Nc3ccc(-c4ccn[nH]4)cc3)C2)c1O (stereo not given)	3	80*	8	-6	22	104
COc1ccc(Nc2c(-c3ccco3)nc3cccc(C)n23)cc1	0	nt	6	-13	5	106
CN(c1ccccc1)S(=O)(=O)c1ccc(C(=O)N2CCN(c3ccccc3)CC2)cc1	nt	nt	nt	nt	nt	97
O=C(Nc1cc(S(=O)(=O)N2CCCCC2)ccc1N1CCOCC1)c1cc(=O)[nH]c2ccccc12	nt	nt	-10	-3	14	92
CC1=NN(c2ccccc2)C(=O)C1N=Nc1ccccc1 (stereo not given)	28	-6	21	4	7	98
Brc1ccc2nc(-c3cccs3)c(NCC3CCCO3)n2c1 (stereo not given)	-2	98*	-13	18	23	98
CCn1ncc(Br)c1C(=O)Nc1ccc(C(C)C)cc1	39	nt	10	15	31	115
C=CCN1C(=O)c2ccc(C(=O)N3CCN(S(=O)(=O)c4cccc(Cl)c4)CC3)cc2C1=O	3	-15	-2	6	9	nt
O=C(CSCc1ccc(Cl)cc1)Nc1nccs1	-6	-2	11	-11	28	107
CC(=O)Nc1ccc(NC(=O)C(C)OC(=O)c2ccc3c(c2)OCCO3)cc1 (stereo not given)	nt	nt	-1	24	1	103
C=CCn1c(SCC(=O)N2CCN(c3ccccc3)CC2)nc2c([nH]c3ccccc32)c1=O	27	-1	-9	-3	19	91*
O=C(CN1CCN(c2ncccn2)CC1)N1CCCc2c1c(=O)oc1ccc(O)cc21	10	1	nt	-9	1	nt
Cn1cnnc1SCC(=O)c1cc2ccccc2o1	-2	88*	9	-3	1	83
